Measured values reported in ChEMBL document CHEMBL1145109, “Discovery of 4-benzoyl-1-[(4-methoxy-1H- pyrrolo[2,3-b]pyridin-3-yl)oxoacetyl]-2- (R)-methylpiperazine (BMS-378806): a novel HIV-1 attachment inhibitor that interferes with CD4-gp120 interactions” (J Med Chem, 2003).
pEC50: −log10 of the molar value.

Assays:
[1] = tested on: Human immunodeficiency virus 1; test: Inhibitory activity of compound against TLAV (dual) virus that utilizes both CXR4 and CCR5 co-receptor virus was determined; type: functional, organism-based; conditions: Human immunodeficiency virus 1, TLAV
[2] = The maximum plasma concentration of compound after paroral administration of 10 (mg/kg) polyethelene glycol in dog was determined; type: ADME, organism-based, Canis lupus familiaris; set-up: dose 10 mg/kg, route oral; conditions: po
How it was run: (§1)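 Given to rat, dog and cynomolgus monkey as a solution in poly(ethylene glycol) 400/ethanol (90:10 v/v), by intravenous and oral (po) dosing. The iv/po dose pairs in mg/kg were 5/5 or 1/5 in rat and 2/10 or 0.67/3.4 in dog and monkey. Plasma sampling gave Fpo (%), oral Cmax (µM), CLtot (mL/min/kg) and Vss (L/kg).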

[3] = Oral bioavailability after paroral administration of 10 (mg/kg) polyethelene glycol in monkey was determined; type: ADME, organism-based; conditions: primates, in vivo; how it was run: as §1
[4] = The total clearance time in rat was determined; type: ADME, organism-based; conditions: in vivo, read-out: CLtotal; how it was run: as §1
[5] = Cytotoxicity activity of compound in MT-2 cells against LAI (T) tropic virus that utilizes the CXCR-4 co-receptor virus was determined; type: functional; conditions: MT2
How it was run: (§2)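 CC50 in µM, measured as cytotoxicity toward the host cells used for the antiviral assays, either MT-2 or PM1 cells.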

[6] = tested on: Human immunodeficiency virus 1; test: Inhibitory activity of compound in MT-2 cells against JRFL (M) Macrophage tropic virus that utilizes the CCR5 was determined; type: functional, organism-based
[7] = The volume of distribution of compound was determined in monkey; type: ADME, organism-based; conditions: simiiformes, in vivo; read-out: Vss; how it was run: as §1
[8] = tested on: Human immunodeficiency virus 1; test: Inhibitory activity of compound against SF-2 (T) tropic virus that utilizes the CXCR-4 co-receptor was determined; type: functional, organism-based, sf-2 tropic virus
[9] = tested on: Human immunodeficiency virus 1; test: Cytotoxicity activity of compound against TLAV (dual) virus that utilizes both CXR4 and CCR5 co-receptor virus was determined; type: functional; conditions: Human immunodeficiency virus 1, TLAV; how it was run: as §2
[10] = The total clearance time in monkey was determined; type: ADME, organism-based; conditions: simiiformes, in vivo; read-out: CLtotal; how it was run: as §1
[11] = The volume of distribution of compound was determined in rat; type: ADME, organism-based; conditions: in vivo, read-out: Vss; how it was run: as §1
[12] = The total clearance time in dog was determined; type: ADME, organism-based, Canis lupus familiaris; conditions: in vivo, read-out: CLtotal; how it was run: as §1
[13] = Inhibitory activity of compound against LAI (T) tropic virus that utilizes the CXCR-4 co-receptor was determined; type: functional
[14] = tested on: Human immunodeficiency virus 1; test: Cytotoxicity activity of compound against BAl (M) Macrophage tropic virus that utilizes the CCR5 virus was determined; type: functional; conditions: Human immunodeficiency virus 1, CCR5; how it was run: as §2
[15] = The volume of distribution of compound a was determined in dog; type: ADME, organism-based, Canis lupus familiaris; conditions: in vivo, read-out: Vss; how it was run: as §1
[16] = The maximum plasma concentration of compound after peroral administration of 5(mg/kg) polyethelene glycol in rat was determined; type: ADME, organism-based; set-up: dose 5 mg/kg, route oral; conditions: po; how it was run: as §1
[17] = Inhibitory activity of compound against NL4-3 (T) tropic virus that utilizes the CXCR-4 co-receptor was determined; type: functional, nl4-3 tropic virus
[18] = tested on: Human immunodeficiency virus 1; test: Inhibitory activity of compound against BAl (M) Macrophage tropic virus that utilizes the CCR5 co-receptor was determined; type: functional, organism-based; conditions: Human immunodeficiency virus 1, CCR5
[19] = Oral bioavailability after paroral administration of 10 (mg/kg) polyethelene glycol in dog was determined; type: ADME, organism-based, Canis lupus familiaris; conditions: in vivo; how it was run: as §1
[20] = The maximum plasma concentration of compound after paroral administration of 10 (mg/kg) polyethelene glycol in monkey was determined; type: ADME, organism-based; set-up: dose 10 mg/kg, route oral; conditions: simiiformes, po; how it was run: as §1
[21] = Oral bioavailability after peroral administration of 5(mg/kg) polyethelene glycol in rat was determined; type: ADME, organism-based; conditions: in vivo; how it was run: as §1
[22] = tested on: Human immunodeficiency virus 1; test: Cytotoxicity activity of compound in PM1 cells against BAl (M) Macrophage tropic virus that utilizes the CCR5 virus was determined; type: functional; conditions: Human immunodeficiency virus 1, PM1; how it was run: as §2
[23] = tested on: Human immunodeficiency virus 1; test: Inhibitory activity of compound against SF-162 (M) Macrophage tropic virus that utilizes the CCR5 was determined; type: functional, organism-based, sf-162 macrophage tropic virus; conditions: Human immunodeficiency virus 1, CCR5
[24] = tested on: Human immunodeficiency virus 1; test: Cytotoxicity activity of compound in MT-2 cells against TLAV (dual) virus that utilizes both CXR4 and CCR5 co-receptor virus was determined; type: functional; conditions: Human immunodeficiency virus 1, TLAV, MT2; how it was run: as §2
[25] = tested on: Human immunodeficiency virus 1; test: Inhibitory activity of compound against JRFL (M) Macrophage tropic virus that utilizes the CCR5 was determined; type: functional, organism-based; conditions: Human immunodeficiency virus 1, CCR5
[26] = The volume of distribution of compound against rat was determined; type: ADME, organism-based; conditions: in vivo, read-out: Vss; how it was run: as §1
[27] = The maximum plasma concentration of compound after paroral administration of 3.4(mg/kg) polyethelene glycol in dog was determined; type: ADME, organism-based, Canis lupus familiaris; set-up: dose 3.4 mg/kg, route oral; conditions: po; how it was run: as §1
[28] = Oral bioavailability after paroral administration of 3.4(mg/kg) polyethelene glycol in monkey was determined; type: ADME, organism-based; conditions: primates, in vivo
How it was run: (§3)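 Oral dosing as a solution in PEG 400/ethanol (90:10 v/v). Separate iv arms were used for comparison: rat 1 mg/kg iv vs 5 mg/kg po, dog and cynomolgus monkey 0.67 mg/kg iv vs 3.4 mg/kg po. Oral bioavailability (Fpo, %) was derived from plasma exposure after oral relative to intravenous dosing.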

[29] = The volume of distribution of compound was determined in dog; type: ADME, organism-based, Canis lupus familiaris; conditions: in vivo, read-out: Vss; how it was run: as §1
[30] = The maximum plasma concentration of compound after paroral administration of 5(mg/kg) polyethelene glycol in rat was determined; type: ADME, organism-based; set-up: dose 5 mg/kg, route oral; conditions: po; how it was run: as §1
[31] = The maximum plasma concentration of compound after paroral administration of 3.4(mg/kg) polyethelene glycol in monkey was determined; type: ADME, organism-based; set-up: dose 3.4 mg/kg, route oral; conditions: simiiformes, po; how it was run: as §1
[32] = Oral bioavailability after paroral administration of 5(mg/kg) polyethelene glycol in rat was determined; type: ADME, organism-based; conditions: in vivo; how it was run: as §3
[33] = Oral bioavailability after paroral administration of 3.4(mg/kg) polyethelene glycol in dog was determined; type: ADME, organism-based, Canis lupus familiaris; conditions: in vivo; how it was run: as §3

| pEC50 [1] | clearance [4] [mL/min/kg] | Vd [7] [L/kg] | pEC50 [8] | clearance [10] [mL/min/kg] | clearance [12] [mL/min/kg] | pEC50 [13] | pEC50 [17] | pEC50 [18] | pEC50 [23] | Compound | CC50 [5] [nM] | CC50 [22] [nM] | CC50 [24] [nM] | other results |
| --- | --- | --- | --- | --- | --- | --- | --- | --- | --- | --- | --- | --- | --- | --- |
| 7.87 | 48 | 0.24 | 7.20 | 3.1 | 2.4 | 8.53 | 7.51 | 7.74 | – | O=C(C(=O)N1CCN(C(=O)c2ccccc2)CC1)c1c[nH]c2cccc(F)c12 | 146000 | – | – | Cmax [2]: 18 µM; bioavailability [3]: 100%; pEC50 [6]: 8.62; CC50 [9]: 146000 nM; Vd [11]: 0.99 L/kg; CC50 [14]: 52500 nM; Vd [15]: 1.8 L/kg; Cmax [16]: 0.15 µM; bioavailability [19]: 100%; Cmax [20]: 34 µM; bioavailability [21]: 9.4% |
| 6.83 | – | – | 5.99 | – | – | 7.07 | 5.29 | 4.54 | 6.64 | O=C(C(=O)N1CCN(C(=O)c2ccccc2)CC1)c1c[nH]c2ccccc12 | 145000 | > 200000 | 145000 | – |
| 9.07 | 32 | 0.39 | 7.58 | 10 | 5.2 | 8.57 | 8.53 | 7.81 | 8.46 | COc1ccnc2[nH]cc(C(=O)C(=O)N3CCN(C(=O)c4ccccc4)C[C@H]3C)c12 | > 300000 | > 300000 | > 300000 | pEC50 [25]: 8.83; Vd [26]: 0.56 L/kg; Cmax [27]: 7.4 µM; bioavailability [28]: 24%; Vd [29]: 0.47 L/kg; Cmax [30]: 0.22 µM; Cmax [31]: 0.51 µM; bioavailability [32]: 19%; bioavailability [33]: 77% |
